# Screening results from PubChem.
# This is a sample that favours compounds with a hit; in the whole collection about 10% have one here.
# Diaph act CS = compounds boosting diaphorase resazurin reduction – biochemical, uHTS, resorufin fluorescence, counter-screen for diaphorase-coupled primary assays, primary screen. Diaphorase/resazurin coupled assay, 16 min; stronger effect = higher value; 1 = vehicle wells, 0 = NADH-free wells. activation factor at 20 µM. 190,000 compounds, 0.005% hits. AID 1229, 2008;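 active means diaphorase activity raised at least twofold by the compound at 20 µM; inactive means activation factor below 2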
#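 test system = bacterial diaphorase enzyme (C. kluyveri) | quantity = enzyme 0.07 U/mL final | reagent = NADH substrate 0.114 mM plus resazurin dye 0.1 mM, final | incubation = 16 min enzyme reaction, ambient temperature | buffer or medium = HEPES pH 7.4 buffer with MgCl2 and Tween 20 | signal = fluorescence of resorufin, 544 nm excitation, 590 nm emission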
# PMI act satM6P = human PMI activators, high substrate, primary screen, biochemical, fluorescence intensity, near-saturating mannose 6-phosphate | activation factor at 20 µM | 190,000 compounds, 0.34% hits | coupled PMI enzyme assay, resazurin fluorescence, 20 min; stronger effect = higher value; 1 = untreated enzyme, 0 = substrate-free blank | Mannose-6-phosphate isomerase (Homo sapiens), P34949;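 active means activation factor of 2 or more at 20 µM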
# Target sequence (P34949 whole entry, looked up): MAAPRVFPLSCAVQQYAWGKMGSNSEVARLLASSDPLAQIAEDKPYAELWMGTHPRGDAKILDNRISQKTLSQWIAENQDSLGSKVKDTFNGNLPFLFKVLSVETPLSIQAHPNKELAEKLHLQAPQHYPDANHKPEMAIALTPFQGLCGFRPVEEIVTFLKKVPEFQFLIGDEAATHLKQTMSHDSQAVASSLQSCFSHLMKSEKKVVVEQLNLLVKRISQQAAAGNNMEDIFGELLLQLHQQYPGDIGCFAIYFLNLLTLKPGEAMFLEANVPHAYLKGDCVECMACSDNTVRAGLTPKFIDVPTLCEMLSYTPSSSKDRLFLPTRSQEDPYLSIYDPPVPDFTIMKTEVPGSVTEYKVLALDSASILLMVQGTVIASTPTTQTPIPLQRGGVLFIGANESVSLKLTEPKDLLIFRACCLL
#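 Technique: Diaphorase-driven resazurin-to-resorufin fluorescence, excitation 544, emission 590 nm | Assay system: Human PMI in coupled enzyme assay | Times: Enzyme reaction with compound 20 min at room temperature | Medium: HEPES-buffered pH 7.4 with magnesium and detergent | Reagent: Mannose-6-phosphate 1.0 mM (near-saturating) plus 0.22 mM NADP+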
# Lmaj promast = Leishmania major promastigote growth inhibition, primary screen | inhibition, % at 10 µM | Leishmania major promastigotes, resazurin fluorescence viability | 200,000 compounds, 9% hits; in the data active means inhibition above about 50%;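 further: promastigotes grown with compound for 44 hours at 28 °C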
# WT yeast gro inh = growth inhibition of WT strain, primary screen, mitochondrial fusion inhibitor project, WT and mutant strains, chemical genetic; mitochondrial fusion phenotypic screen; inhibition, % at 10 µM; 190,000 compounds, 2.1% hits; AID 1362, 2008; in the data active means inhibition above about 58%; tested in S. cerevisiae
# PMI activator = activators of human PMI, primary screen, biochemical, fluorescence intensity, near-Km mannose 6-phosphate; activation factor at 20 µM; AID 1214, 2008; 190,000 compounds, 0.005% hits; purified human PMI, coupled resazurin fluorescence, 20 min; stronger effect = higher value; 1 = vehicle control, 0 substrate-free wells; Mannose-6-phosphate isomerase (Homo sapiens), P34949;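 active means activation factor of 2 or more at 20 µM, relative to plate controls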
# Numbers without * were called inactive; x = no result given.
SMILES,Diaph act CS,PMI act satM6P,Lmaj promast,WT yeast gro inh,PMI activator
CCC(C)c1ccccc1NC(=O)CN1CCN(C/C=C/c2ccccc2)CC1 (stereo not drawn),0.8,0.9,96.4*,57.9,0.9
CN(CC(O)COc1c(F)cc(Br)cc1F)C1CCCCC1 (stereo not drawn),0.9,1,84.5*,14.4,1
Cc1cc(=O)c2cccc(Br)c2[nH]1,0.9,1,1.7,-14.5,0.9
CCCCNC(=O)CCn1c(=O)c2ccccc2n(Cc2ccc(Cl)cc2)c1=O,1,1.1,56.8*,7.6,1
CN(C)c1nc(N/N=C\c2ccc(Cl)c([N+](=O)[O-])c2)nc(Nc2ccc(F)cc2)n1,x,x,97.4*,x,x
COc1cc(-c2nnc(CSc3nnc(Nc4ccc(Oc5ccccc5)cc4)s3)o2)cc(OC)c1OC,0.7,0.8,77.5*,24.0,0.8
O=C(CCCN1C(=O)c2ccccc2C1=O)Nc1nnc(C2CC2)s1,0.9,1.1,-10.1,3.8,1.1
O=C1ON=C(c2ccc(Cl)cc2)/C1=C/c1ccc(O)cc1,0.9,1,65.1*,-3.9,1
CCOc1ncccc1C(=O)Nc1cccc(-c2nnc3n2CCCCC3)c1,0.9,1.1,5.0,-10.3,1.1
CC[n+]1ccccc1/C=C/Nc1ccccc1,1,0.9,-1.6,-4.5,0.4
c1ccc(-c2ccccc2OCCCN2CCOCC2)cc1,1,1.2,39.9,13.7,1.1
N#Cc1ccc(C(=O)Nc2nc(SCc3ccc(Cl)cc3)n[nH]2)cc1,1.3,1,2.1,-4.5,1.2
O=c1[nH]c(CN2CCN(c3ccc(O)cc3)CC2)nc2scc(-c3ccc(Cl)cc3)c12,0.7,0.7,39.6,42.8,0.9
O=C(CCc1nnc(CCCc2ccccc2)o1)NCC(F)(F)F,0.5,0.9,-5.3,5.3,0.8
CCOc1ccc(NC(=S)Nc2ccc(OCc3ccccc3)cc2)cc1,0.9,0.8,51.6*,-1.1,0.8
COc1ccc([N+](=O)[O-])cc1N(CC(=O)NCCCOC(C)C)S(C)(=O)=O,1.1,1.1,-0.5,-0.9,1.1
Cc1cccc(-n2cnc3c(c2=O)c2nc4ccccc4nc2n3Cc2ccco2)c1,0.6,1.1,x,x,0.9
CCNC(=O)COC(=O)CCC(=O)c1cccs1,1,0.9,-1.7,4.2,0.8
OC1(c2ccccc2F)CCN(Cc2nnnn2Cc2ccc(F)cc2)CC1,0.9,1,9.2,-8.7,1
COCCCn1c2nc3ccccc3nc2c2c(=O)n(-c3ccccc3OC)cnc21,0.9,1,18.7,15.9,0.9
c1ccc2c(SCc3cn4ccccc4n3)nncc2c1,1.2,1.1,9.3,2.6,1.1
COC(=O)C1=CN(Cc2cccs2)C=C(C(=O)OC)C1c1ccc(OC)cc1OC,0.7,0.8,97.9*,7.3,0.9
Cc1cccc(S(=O)(=O)c2c(N)n(Cc3ccco3)c3nc4ccccc4nc23)c1,0.8,1.1,77.7*,14.9,1.1
N#C/C(=C\c1c[nH]c2ccccc12)C(=O)NCC1CCCO1 (stereo not drawn),1.1,0.9,-0.6,3.8,1
COCCN1C(=O)/C(=C/c2ccc(Oc3ccc([N+](=O)[O-])cn3)c(OC)c2)SC1=Nc1ccccc1,0.8,0.9,100.3*,-0.1,0.9
SMILES,Diaph act CS,PMI act satM6P,Lmaj promast,WT yeast gro inh,PMI activator
CCCN1C(=O)/C(=C\c2nc3ccccc3c(=O)[nH]2)c2ccccc21,0.6,1,100.5*,17.5,0.9
COc1ccc(C2=NN(C(=O)c3cccs3)C(O)(C(F)(F)F)C2)cc1 (stereo not drawn),0.8,0.9,12.7,14.4,0.8
O=C(CNC(=O)c1ccccc1Cl)N/N=C/C=C/c1ccccc1,0.9,0.9,-4.9,-1.6,0.8
CCC(=O)N1CCN(c2ccc(NC(=O)COc3ccccc3Cl)cc2)CC1,0.8,0.8,2.9,22.1,0.9
O=C(COC(=O)CNC(=O)c1ccc(Cl)cc1Cl)Nc1ccc(N2CCOCC2)cc1,0.9,0.9,-5.5,-29.7,0.9
c1ccc2c(c1)nc(CN1CCOCC1)n1c3ccccc3nc21,0.9,1.1,11.6,80.7*,1
CCOc1ccc(NC(=S)NCCCc2ccccc2)cc1,0.8,0.9,-1.4,69.8*,0.9
O=C(Nc1ccc(Cl)cc1F)C1CCN(S(=O)(=O)c2cccnc2)CC1,0.8,1,72.6*,12.9,1
O=C1c2ccccc2C(O)(c2ncc[nH]2)N1CCc1ccccc1 (stereo not drawn),1,1,95.4*,-1.8,0.9
CC1(C)CC(=O)C2=C(C1)OC(N)=C(C#N)C2c1cn(-c2ccccc2)nc1-c1ccccc1 (stereo not drawn),0.7,0.9,89.8*,-13.9,0.8
COc1ccc(C(=O)NCc2nnc(SC)n2Cc2ccccc2)cc1,0.9,0.9,2.4,-6.1,0.9
Cc1ccc(S(=O)(=O)N2CCOCC2)cc1NC(=O)CNCC1CCCCC1,0.9,1.1,74.0*,-2.1,1
Cc1cc(C(=O)COC(=O)c2ccc[nH]c2=O)c(C)n1-c1ccc(Br)cc1,0.8,0.7,7.7,-3.0,0.7
CCC(C)(C)NC(=O)C1CCN(c2nc(OC)nc(OC)n2)CC1,0.9,1.1,5.8,0.5,1.1
Cc1ccc(C(C)C)c(OCc2ccc(C(=O)N/N=C/c3cccc(O)c3O)cc2)c1,0.9,0.8,100.1*,-17.2,1.1
CC(C)C(=O)NNS(=O)(=O)c1ccccc1[N+](=O)[O-],0.8,1,54.0*,-6.8,1
Cc1ccc(OCCCCNC2CCCC(C)C2C)c(C)c1 (stereo not drawn),1.1,1.1,89.7*,63.4*,1
CCN/N=C(\Cc1nc2ccccc2[nH]1)c1ccccc1,0.9,0.9,74.7*,-9.1,1
CC(C)N(CCNS(=O)(=O)c1ccc(Cl)cc1)C(C)C,0.9,1.1,56.7*,-12.8,1.1
Cc1ccnc(NC(=O)C2CCN(S(=O)(=O)c3cccc4nonc34)CC2)c1,0.9,1,98.5*,-27.3,1
CC(=O)C1=C(c2ccc(Br)cc2)C(=O)c2ccccc2C1=O,0.4,0.2,100.4*,92.9*,0.2
O=C(c1ccc(CN2CCOCC2)cc1)N1CCC(Cc2ccccc2)CC1,0.9,1.1,87.4*,2.3,1
CC(C)c1ccccc1OCCCCCNCCO,1,1,91.2*,7.3,1
COc1cc([N+](=O)[O-])ccc1NC(=O)COC(=O)c1n[nH]c2ccccc12,0.6,0.8,60.3*,11.0,1
